Like-named read-outs stand apart in the source and are kept apart here. Peptide text beside a SMILES is read from it.
Assays:
hTas1R2/hTas1R3 = molecular target: T1, hTas1R2/hTas1R3 (Homo sapiens, UniProt Q8TE23); assay: Ca2+ mobilization, wild type human sweet taste receptor; type: cell-based; conditions: for response in dose-response experiment: HEK293E cells with Gα16-gust44; for Bottom (B) of sigmoid dose-response fit / Top (T) of sigmoid dose-response fit: ΔF/F normalized to maximum response of hTas1R2/hTas1R3 to neotame
T1 sequence (Q8TE23 20-839): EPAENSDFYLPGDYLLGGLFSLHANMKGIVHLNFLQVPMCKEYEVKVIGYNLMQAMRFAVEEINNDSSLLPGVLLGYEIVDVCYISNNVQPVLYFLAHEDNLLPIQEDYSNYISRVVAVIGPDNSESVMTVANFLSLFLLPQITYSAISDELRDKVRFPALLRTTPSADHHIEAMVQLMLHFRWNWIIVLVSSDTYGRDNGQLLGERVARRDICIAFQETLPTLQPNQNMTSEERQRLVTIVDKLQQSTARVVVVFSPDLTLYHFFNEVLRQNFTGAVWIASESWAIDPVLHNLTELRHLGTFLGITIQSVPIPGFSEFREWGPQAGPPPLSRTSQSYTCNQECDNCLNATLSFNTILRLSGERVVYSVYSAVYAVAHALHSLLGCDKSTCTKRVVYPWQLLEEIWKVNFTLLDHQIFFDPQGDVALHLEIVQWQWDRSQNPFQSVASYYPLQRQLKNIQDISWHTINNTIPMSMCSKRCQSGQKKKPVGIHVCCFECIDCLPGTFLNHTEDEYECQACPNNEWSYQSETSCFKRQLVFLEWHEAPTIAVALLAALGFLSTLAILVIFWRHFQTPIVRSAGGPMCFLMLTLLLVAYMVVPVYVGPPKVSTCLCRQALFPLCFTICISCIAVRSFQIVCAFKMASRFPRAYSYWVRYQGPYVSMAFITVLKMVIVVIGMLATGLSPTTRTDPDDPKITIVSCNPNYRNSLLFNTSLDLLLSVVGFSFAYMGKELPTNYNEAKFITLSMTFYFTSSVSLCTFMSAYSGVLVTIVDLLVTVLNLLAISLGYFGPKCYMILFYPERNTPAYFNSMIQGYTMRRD
T1 sequence (Q7RTX0 21-852 partner): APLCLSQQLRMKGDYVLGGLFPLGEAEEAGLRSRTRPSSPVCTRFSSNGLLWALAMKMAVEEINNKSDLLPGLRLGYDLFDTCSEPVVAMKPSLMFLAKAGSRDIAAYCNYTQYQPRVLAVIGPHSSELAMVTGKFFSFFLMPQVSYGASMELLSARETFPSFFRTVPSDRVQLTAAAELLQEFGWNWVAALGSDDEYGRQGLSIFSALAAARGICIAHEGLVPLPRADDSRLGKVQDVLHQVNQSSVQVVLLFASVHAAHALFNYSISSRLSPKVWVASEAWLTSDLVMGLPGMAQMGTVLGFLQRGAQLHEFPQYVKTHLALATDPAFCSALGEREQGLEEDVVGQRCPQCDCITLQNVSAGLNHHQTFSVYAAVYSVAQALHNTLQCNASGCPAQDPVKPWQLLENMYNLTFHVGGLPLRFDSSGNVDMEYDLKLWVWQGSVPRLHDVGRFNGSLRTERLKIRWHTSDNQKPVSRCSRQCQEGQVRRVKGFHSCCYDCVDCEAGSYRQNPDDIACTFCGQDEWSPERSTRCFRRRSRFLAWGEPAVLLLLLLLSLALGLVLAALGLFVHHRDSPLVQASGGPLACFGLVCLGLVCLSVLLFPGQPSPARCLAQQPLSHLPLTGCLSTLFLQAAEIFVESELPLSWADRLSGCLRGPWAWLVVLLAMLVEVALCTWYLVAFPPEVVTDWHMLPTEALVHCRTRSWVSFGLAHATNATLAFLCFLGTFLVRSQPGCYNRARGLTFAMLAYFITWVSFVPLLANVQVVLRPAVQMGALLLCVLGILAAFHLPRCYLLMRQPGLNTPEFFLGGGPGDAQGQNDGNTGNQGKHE
Method in brief: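 HEK293E cells (Opti-MEM, 5% FBS, 37°C) were seeded at 50,000/well and cotransfected with Tas1R plasmids and Gα16-gust44 (0.06 μg each per well). Medium changed at 20 h; assayed 24 h later after 1 h loading with 3 μm Fluo-4 AM in HBSS/20 mm HEPES. Fluorescence (ex 488/em 525 nm) read 2 s apart; tastant added at 30 s, 150 s further. Peak ΔF/F sigmoid-fitted; three independent experiments.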

smTas1R2/smTas1R3 = smTas1R2/smTas1R3 (Saimiri sciureus, UniProt A3QP08); assay: Ca2+ mobilization, wild type squirrel monkey sweet taste receptor; type: cell-based, squirrel monkey (Saimiri sciureus); conditions: HEK293E cells with Gα16-gust44
Chain of smTas1R2/smTas1R3 (A3QP08 20-834): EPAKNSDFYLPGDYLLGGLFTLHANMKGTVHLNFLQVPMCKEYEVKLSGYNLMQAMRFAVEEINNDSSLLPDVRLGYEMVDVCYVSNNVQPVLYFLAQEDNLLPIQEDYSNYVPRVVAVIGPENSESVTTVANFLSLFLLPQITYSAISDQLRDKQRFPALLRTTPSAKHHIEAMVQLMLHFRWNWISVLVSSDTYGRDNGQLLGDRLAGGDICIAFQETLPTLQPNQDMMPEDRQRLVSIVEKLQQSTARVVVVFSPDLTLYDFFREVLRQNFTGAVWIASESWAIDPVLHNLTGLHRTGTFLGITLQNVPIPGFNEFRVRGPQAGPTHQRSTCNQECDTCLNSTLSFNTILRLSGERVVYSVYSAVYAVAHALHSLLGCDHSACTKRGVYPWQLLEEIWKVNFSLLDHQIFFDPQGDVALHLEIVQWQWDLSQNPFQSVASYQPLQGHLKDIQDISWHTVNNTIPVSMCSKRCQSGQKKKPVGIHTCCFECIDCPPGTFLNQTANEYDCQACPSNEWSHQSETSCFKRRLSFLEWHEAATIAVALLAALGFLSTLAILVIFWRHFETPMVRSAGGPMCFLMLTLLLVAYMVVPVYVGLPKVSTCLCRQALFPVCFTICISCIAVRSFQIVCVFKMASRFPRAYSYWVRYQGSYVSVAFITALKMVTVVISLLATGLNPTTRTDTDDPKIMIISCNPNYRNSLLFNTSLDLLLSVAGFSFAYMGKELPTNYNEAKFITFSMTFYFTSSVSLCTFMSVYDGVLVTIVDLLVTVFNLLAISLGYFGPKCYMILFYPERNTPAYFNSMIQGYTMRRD
hTas1R2:I67S+hTas1R3 = hTas1R2:I67S+hTas1R3 (Homo sapiens, UniProt Q8TE23, I67S); assay: Ca2+ mobilization, mutated human receptor; type: cell-based; conditions: aspartame 10mM, neotame 1mM, sucralose 2 mM; compared with hTas1R2/hTas1R3
Chain of hTas1R2:I67S+hTas1R3 (Q8TE23 20-839 I67S, one chain of several): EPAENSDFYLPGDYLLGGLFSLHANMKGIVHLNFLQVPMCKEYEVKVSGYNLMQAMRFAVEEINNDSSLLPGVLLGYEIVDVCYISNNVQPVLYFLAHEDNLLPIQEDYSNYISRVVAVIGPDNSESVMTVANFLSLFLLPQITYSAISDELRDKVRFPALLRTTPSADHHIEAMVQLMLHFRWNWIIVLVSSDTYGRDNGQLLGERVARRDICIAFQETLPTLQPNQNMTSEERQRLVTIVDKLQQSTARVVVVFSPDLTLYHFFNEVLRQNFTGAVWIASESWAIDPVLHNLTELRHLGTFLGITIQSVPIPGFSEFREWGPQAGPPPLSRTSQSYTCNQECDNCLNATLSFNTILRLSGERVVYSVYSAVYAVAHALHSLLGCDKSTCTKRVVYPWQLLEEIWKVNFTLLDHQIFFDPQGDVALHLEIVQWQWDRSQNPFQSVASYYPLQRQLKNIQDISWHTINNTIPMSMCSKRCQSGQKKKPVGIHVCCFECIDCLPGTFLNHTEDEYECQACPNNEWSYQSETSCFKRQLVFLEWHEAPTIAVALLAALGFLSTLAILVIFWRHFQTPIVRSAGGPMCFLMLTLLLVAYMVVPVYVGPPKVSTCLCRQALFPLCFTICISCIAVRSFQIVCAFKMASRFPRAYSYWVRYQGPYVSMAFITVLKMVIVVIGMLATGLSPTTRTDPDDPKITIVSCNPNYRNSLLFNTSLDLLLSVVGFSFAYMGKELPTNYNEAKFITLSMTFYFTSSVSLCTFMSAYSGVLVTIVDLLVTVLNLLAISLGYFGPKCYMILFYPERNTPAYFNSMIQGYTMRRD
Method in brief: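 HEK293E cells grown at 37°C in Opti-MEM with 5% FBS and seeded at 50,000/well. Cells co-lipofected with Tas1R plasmids and Gα16-gust44 (0.06 μg each per well); medium changed at 20 h, assayed 24 h later. Cells loaded 1 h with Fluo-4 AM in HEPES-buffered HBSS. Tastant added at 30 s; fluorescence (ex 488/em 525 nm) read every 2 s for 150 s more. ΔF/F normalised to human receptor maximal sucralose response; mean ± SEM, three independent experiments.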

[1] = molecular target: smTas1R2:T40S/L66V/S67I/E142D+smTas1R3 (Saimiri sciureus, UniProt A3QP08, E142D/L66V/S67I/T40S); assay: Ca2+ mobilization, mutated squirrel monkey receptor; type: cell-based, squirrel monkey (Saimiri sciureus); conditions: aspartame 10mM, neotame 1mM, sucralose 2 mM; compared with smTas1R2/smTas1R3
Chain of smTas1R2:T40S/L66V/S67I/E142D+smTas1R3 (A3QP08 20-834 T40S/L66V/S67I/E142D): as the sequence (A3QP08 20-834) above, with T21S, L47V, S48I, E123D counted along it

[2] = molecular target: smTas1R2:T40S/S67I/E142D+smTas1R3 (Saimiri sciureus, UniProt A3QP08, E142D/S67I/T40S); assay: as above; type: cell-based, squirrel monkey (Saimiri sciureus); conditions: for calcium response to sweetener: aspartame 10mM, neotame 1mM, sucralose 2 mM, compared with smTas1R2/smTas1R3; for response in dose-response experiment: versus smTas1R2+smTas1R3; for Bottom (B) of sigmoid dose-response fit / Top (T) of sigmoid dose-response fit: ΔF/F normalized to maximum response of hTas1R2/hTas1R3 to neotame
Chain of smTas1R2:T40S/S67I/E142D+smTas1R3 (A3QP08 20-834 T40S/S67I/E142D): as the sequence (A3QP08 20-834) above, with T21S, S48I, E123D counted along it
smTas1R2:T40S+smTas1R3 = smTas1R2:T40S+smTas1R3 (Saimiri sciureus, UniProt A3QP08, T40S); assay: as above; type: cell-based, squirrel monkey (Saimiri sciureus); conditions: aspartame 10mM, neotame 1mM, sucralose 2 mM; compared with smTas1R2/smTas1R3
Chain of smTas1R2:T40S+smTas1R3 (A3QP08 20-834 T40S): as the sequence (A3QP08 20-834) above, with T21S counted along it
smTas1R2:S67I+smTas1R3 = smTas1R2:S67I+smTas1R3 (Saimiri sciureus, UniProt A3QP08, S67I); assay: as above; type: cell-based, squirrel monkey (Saimiri sciureus); conditions: aspartame 10mM, neotame 1mM, sucralose 2 mM; compared with smTas1R2/smTas1R3
Chain of smTas1R2:S67I+smTas1R3 (A3QP08 20-834 S67I): as the sequence (A3QP08 20-834) above, with S48I counted along it

[3] = molecular target: smTas1R2:T40S/S67I+smTas1R3 (Saimiri sciureus, UniProt A3QP08, S67I/T40S); assay: as above; type: cell-based, squirrel monkey (Saimiri sciureus); conditions: aspartame 10mM, neotame 1mM, sucralose 2 mM
Chain of smTas1R2:T40S/S67I+smTas1R3 (A3QP08 20-834 T40S/S67I): as the sequence (A3QP08 20-834) above, with T21S, S48I counted along it

Row | SMILES | EC50 (hTas1R2/hTas1R3) [µM] | response in dose-response experiment (hTas1R2/hTas1R3) | Bottom (B) of sigmoid dose-response fit (hTas1R2/hTas1R3) | Top (T) of sigmoid dose-response fit (hTas1R2/hTas1R3) | response in dose-response experiment (smTas1R2/smTas1R3) | calcium response to sweetener (hTas1R2:I67S+hTas1R3) | calcium response to sweetener [1] | EC50 [2] [µM] | calcium response to sweetener [2] | response in dose-response experiment ([2]; dose-response) | Bottom (B) of sigmoid dose-response fit [2] | Top (T) of sigmoid dose-response fit [2] | calcium response to sweetener (smTas1R2:T40S+smTas1R3) | calcium response to sweetener (smTas1R2:S67I+smTas1R3) | calcium response to sweetener [3] | EC50 ([2]; HEK293E cells with Gα16-gust44, dose-response, calcium mobilization) [µM]
1 | COC(=O)[C@H](Cc1ccccc1)NC(=O)[C@@H](N)CC(=O)O [aspartame, L-α-aspartly-L-phenylalanine methyl ester] (H-Asp-Phe-OMe) | 5000 | good response | 7.074 | 73.32 | no response | mild phenotype | significant responses | 1200 | significant responses | good response | −2.882 | 32.61 | not able to recover | not able to recover | no response | 
2 | COC(=O)[C@H](Cc1ccccc1)NC(=O)[C@H](CC(=O)O)NCCC(C)(C)C [neotame] |  | good response | −165.1 | 92.82 | no response | slightly reduced response | significant responses |  | significant responses | good responses | −4.671 | 51.73 | not able to recover | not able to recover | no response | 280
